Results on two compounds are retold here after ChEMBL document CHEMBL1138611, “Oxadiazolylindazole sodium channel modulators are neuroprotective toward hippocampal neurones” (J Med Chem, 2009).

The IC50 is the concentration that gives 50% inhibition. For orientation: inhibition means how much of the control response was suppressed.

Structures are written as SMILES. Active and inactive are the calls of the source. The rule behind the calls is not given here.

In data set [1] the target is Cytochrome P450 2D6 (Homo sapiens, UniProt P10635). Description: Inhibition of human recombinant CYP2D6. The class given is ADME.
Sequence of Cytochrome P450 2D6 (P10635 whole entry): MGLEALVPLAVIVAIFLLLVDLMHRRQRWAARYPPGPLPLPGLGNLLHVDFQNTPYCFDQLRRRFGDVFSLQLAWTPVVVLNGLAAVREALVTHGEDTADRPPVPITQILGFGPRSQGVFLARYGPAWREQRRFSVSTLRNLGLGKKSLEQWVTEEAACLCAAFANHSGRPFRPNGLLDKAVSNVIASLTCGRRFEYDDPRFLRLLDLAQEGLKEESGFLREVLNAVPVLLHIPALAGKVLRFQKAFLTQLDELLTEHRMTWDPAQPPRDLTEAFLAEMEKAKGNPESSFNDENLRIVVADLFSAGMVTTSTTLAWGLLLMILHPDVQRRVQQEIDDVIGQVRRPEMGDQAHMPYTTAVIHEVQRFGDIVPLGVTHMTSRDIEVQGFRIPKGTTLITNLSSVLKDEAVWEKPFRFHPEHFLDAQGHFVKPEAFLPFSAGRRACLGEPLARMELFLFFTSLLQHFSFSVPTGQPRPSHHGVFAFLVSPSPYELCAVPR
The target in data set [2] is T1, Sodium channel protein type 8 subunit alpha (Homo sapiens, UniProt Q9UQD0). Description: Use-dependent inhibition of human Nav1.6 expressed in HEK293 cells at 10 uM using double-pulse protocol by patch clamp technique. It counts as cell-based. In short, it runs like this:
(§1)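 Human Nav1.2 or Nav1.6 in HEK293 cells, automated patch clamp at room temperature with 5 min exposure. Holding potential -80 mV, prepulse -120 mV, then P1 to 0 mV for 200 ms, 200 ms at -80 mV, and P2 to 0 mV for 20 ms, repeated at 0.1 Hz. Use-dependent inhibition I = (1 − P2T/P1T) × P1C/P2C × 100; mean of duplicates.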
For orientation: In patch-clamp work, channel activity is measured electrically.
Target sequence in this assay (Q9UQD0 whole entry, looked up): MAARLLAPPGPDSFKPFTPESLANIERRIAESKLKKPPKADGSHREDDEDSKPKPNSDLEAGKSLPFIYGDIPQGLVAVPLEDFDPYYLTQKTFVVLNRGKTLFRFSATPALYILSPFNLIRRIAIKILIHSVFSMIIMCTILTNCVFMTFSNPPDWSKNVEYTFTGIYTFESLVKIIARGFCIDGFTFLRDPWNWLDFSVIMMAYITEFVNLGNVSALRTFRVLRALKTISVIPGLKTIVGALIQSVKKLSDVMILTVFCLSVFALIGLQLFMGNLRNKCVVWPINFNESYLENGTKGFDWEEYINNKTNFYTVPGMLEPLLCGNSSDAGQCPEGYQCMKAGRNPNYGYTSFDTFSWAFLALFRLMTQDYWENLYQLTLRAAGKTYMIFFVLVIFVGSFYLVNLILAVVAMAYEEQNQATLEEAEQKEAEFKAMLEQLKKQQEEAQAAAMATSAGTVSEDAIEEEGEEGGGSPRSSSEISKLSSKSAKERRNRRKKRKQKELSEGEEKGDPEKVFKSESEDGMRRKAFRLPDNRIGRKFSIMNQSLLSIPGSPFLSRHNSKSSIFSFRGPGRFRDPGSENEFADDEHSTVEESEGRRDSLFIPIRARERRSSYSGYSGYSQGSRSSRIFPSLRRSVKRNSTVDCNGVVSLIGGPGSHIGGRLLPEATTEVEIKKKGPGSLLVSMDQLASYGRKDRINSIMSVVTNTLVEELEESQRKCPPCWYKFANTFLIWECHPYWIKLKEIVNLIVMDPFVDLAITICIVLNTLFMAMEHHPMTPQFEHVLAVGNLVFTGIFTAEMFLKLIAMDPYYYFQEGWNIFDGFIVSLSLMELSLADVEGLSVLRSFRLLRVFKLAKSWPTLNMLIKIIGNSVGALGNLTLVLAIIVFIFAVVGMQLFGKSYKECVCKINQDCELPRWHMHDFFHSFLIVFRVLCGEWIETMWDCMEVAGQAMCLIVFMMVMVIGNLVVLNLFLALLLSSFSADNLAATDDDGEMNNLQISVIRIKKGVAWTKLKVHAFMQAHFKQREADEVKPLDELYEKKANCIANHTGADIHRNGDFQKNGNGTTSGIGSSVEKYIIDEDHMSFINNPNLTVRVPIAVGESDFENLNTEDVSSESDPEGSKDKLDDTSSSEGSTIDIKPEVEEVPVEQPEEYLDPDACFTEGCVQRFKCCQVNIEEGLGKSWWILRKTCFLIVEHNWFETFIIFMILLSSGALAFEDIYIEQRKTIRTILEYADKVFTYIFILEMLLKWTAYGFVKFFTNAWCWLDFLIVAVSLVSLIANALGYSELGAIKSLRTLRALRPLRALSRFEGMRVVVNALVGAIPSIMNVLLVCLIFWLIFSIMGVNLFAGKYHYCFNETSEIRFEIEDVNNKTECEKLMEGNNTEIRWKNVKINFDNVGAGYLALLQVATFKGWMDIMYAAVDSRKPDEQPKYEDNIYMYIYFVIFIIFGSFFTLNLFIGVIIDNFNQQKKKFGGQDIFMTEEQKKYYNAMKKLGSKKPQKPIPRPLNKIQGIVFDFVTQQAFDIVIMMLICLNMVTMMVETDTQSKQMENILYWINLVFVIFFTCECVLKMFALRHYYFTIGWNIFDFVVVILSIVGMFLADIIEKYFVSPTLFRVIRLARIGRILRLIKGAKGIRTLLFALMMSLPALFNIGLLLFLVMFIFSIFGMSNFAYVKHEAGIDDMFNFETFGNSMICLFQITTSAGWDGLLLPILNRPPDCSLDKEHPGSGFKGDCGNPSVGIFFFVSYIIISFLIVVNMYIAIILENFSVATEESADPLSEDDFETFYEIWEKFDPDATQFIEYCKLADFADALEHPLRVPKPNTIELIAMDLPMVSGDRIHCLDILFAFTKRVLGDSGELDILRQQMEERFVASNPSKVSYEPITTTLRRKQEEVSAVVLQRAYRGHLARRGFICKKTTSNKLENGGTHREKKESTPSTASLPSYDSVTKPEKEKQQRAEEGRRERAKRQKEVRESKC

Data set [3] has as its target T2, Cytochrome P450 1A2 (Homo sapiens, UniProt P05177).
T2 sequence (P05177 whole entry): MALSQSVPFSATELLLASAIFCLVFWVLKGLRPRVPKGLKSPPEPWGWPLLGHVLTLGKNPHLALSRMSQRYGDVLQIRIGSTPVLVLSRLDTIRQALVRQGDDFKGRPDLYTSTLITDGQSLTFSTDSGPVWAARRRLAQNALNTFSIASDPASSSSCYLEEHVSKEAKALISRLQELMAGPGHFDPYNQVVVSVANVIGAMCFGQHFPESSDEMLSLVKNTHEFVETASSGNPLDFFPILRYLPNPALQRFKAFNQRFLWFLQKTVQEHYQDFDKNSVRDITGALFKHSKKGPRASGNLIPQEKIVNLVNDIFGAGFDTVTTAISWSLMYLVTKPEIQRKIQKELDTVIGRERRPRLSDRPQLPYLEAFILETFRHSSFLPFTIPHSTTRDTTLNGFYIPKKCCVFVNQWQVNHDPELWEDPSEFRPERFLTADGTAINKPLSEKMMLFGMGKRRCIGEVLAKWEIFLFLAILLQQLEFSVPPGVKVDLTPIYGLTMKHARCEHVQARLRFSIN
Description: Inhibition of human recombinant CYP1A2. The class given is ADME.

A short description of data set [4]: Inhibition of voltage-gated sodium channel in Wistar rat forebrain synaptosomes assessed as inhibition of [14C]guanidium ion flux. The class given is subcellular, Brain.
Data set [5] concerns the target Nav1.5 (sodium channel protein type 5 subunit alpha) (Homo sapiens, UniProt Q14524). Nature of the data set: Inhibition of human Nav1.5 expressed in HEK293 cells assessed as change in membrane potential using MP-red voltage sensitive dye at 10 uM. It counts as cell-based. As to conditions: HEK293 cells expressing human Nav1.5. The procedure, abridged: (§2)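 Human Nav isoforms stably expressed in HEK293 cells with β1 subunit (Nav1.8 without β subunit), with tetrodotoxin sensitivity checked. Membrane potential change read with MP-red voltage-sensitive dye kit. Single-concentration screen at 10 µM gives percent inhibition as mean of duplicates, or an IC50 in µM where determined. Compounds come from 1 or 10 mM DMSO stocks diluted in assay buffer.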

Data set [6] deals with Sodium channel protein type 1 subunit alpha (Homo sapiens) (UniProt P35498). Description: Inhibition of human Nav1.1 expressed in HEK293 cells assessed as change in membrane potential using MP-red voltage sensitive dye at 10 uM. The class given is cell-based. In short, it runs like this: as §2
Data set [7] addresses T1, Sodium channel protein type 8 subunit alpha. Description: Use-dependent inhibition of human Nav1.6 expressed in HEK293 cells at 50 uM using double-pulse protocol by patch clamp technique. It counts as cell-based. In short, it runs like this: as §1
Target sequence in this assay (Q9UQD0 whole entry, looked up): as the sequence (Q9UQD0 whole entry, looked up) above
Data set [8] has the same target. Nature of the data set: Inhibition of human Nav1.6 expressed in HEK293 cells assessed as change in membrane potential using MP-red voltage sensitive dye. The class given is cell-based. In short, it runs like this: as §2
Target sequence in this assay (Q9UQD0 whole entry): as the sequence (Q9UQD0 whole entry, looked up) above
Data set [9] addresses Sodium channel protein type 10 subunit alpha (Homo sapiens) (UniProt Q9Y5Y9). Description: Inhibition of human Nav1.8 expressed in HEK293 cells assessed as change in membrane potential using MP-red voltage sensitive dye at 10 uM. The class given is cell-based. The procedure, abridged: as §2
The species named for data set [10] is Rattus norvegicus. Description: Voltage-dependent inhibition of voltage-gated sodium channel in Sprague-Dawley rat hippocampal neurons at 30 uM at an initial membrane potential of -70 mV by voltage clamp technique. It counts as tissue-based. Also on record: scale not given: the % may be the effect or the level left. As to conditions: Hippocampus.
The target of data set [11] is T1, Sodium channel protein type 8 subunit alpha. Nature of the data set: Inhibition of Nav1.6 using 20 Hz train of 20 voltage steps from -90 mV with duration of 3.5 ms at 30 uM by paired pulse protocol.
Target sequence in this assay (Q9UQD0 whole entry, looked up): as the sequence (Q9UQD0 whole entry, looked up) above
Data set [12] has the same target. Description: Inhibition of human Nav1.6 expressed in HEK293 cells assessed as change in membrane potential at 50 uM by patch clamp technique. It counts as cell-based. In short, it runs like this:
(§3)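 Automated parallel whole-cell patch clamp at room temperature on human Nav1.2 or Nav1.6 in HEK293 cells. Each exposure lasts 5 min, at 10 and 50 µM (lamotrigine on Nav1.2 at 30 and 100 µM), with two to four cells per concentration. Peak current inhibition is given as percent, mean of duplicate experiments (n = 2) unless noted otherwise.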
Target sequence in this assay (Q9UQD0 whole entry, looked up): as the sequence (Q9UQD0 whole entry, looked up) above

Data set [13] is filed under the species Rattus norvegicus. Description: Use-dependent inhibition of voltage-gated sodium channel in Sprague-Dawley rat hippocampal neurons at 30 uM using 20 Hz train of 20 voltage steps from -90 mV with duration of 20 ms by voltage clamp technique. It counts as tissue-based. The note with it: Hippocampus. In short, it runs like this: (§4)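 Whole-cell voltage clamp of dissociated P14-16 Sprague-Dawley rat hippocampal neurons, with compound at 30 µM. A 20 Hz train of 20 voltage steps from -90 mV, each step 3.5 ms or 20 ms, and cumulative depression of peak sodium current during the train compared with control.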

Data set [14] relates to Hippocampus. Nature of the data set: Neuroprotective activity in Wistar rat hippocampal slices assessed as ATP concentration at 50 uM relative to tetrodotoxin. It counts as functional.
A short description of data set [15]: Displacement of [3H]BW202W92 from voltage-gated sodium channel in Wistar rat forebrain synaptosomes by liquid scintillation counting. The class given is subcellular, Brain. (Loss of bound radioactivity is the signal in a displacement assay; it reports binding, not function.)
Data set [16] deals with T1, Sodium channel protein type 8 subunit alpha. Nature of the data set: Inhibition of human Nav1.6 expressed in HEK293 cells assessed as change in membrane potential at 10 uM by patch clamp technique. The class given is cell-based. The procedure, abridged: as §3
Target sequence in this assay (Q9UQD0 whole entry, looked up): as the sequence (Q9UQD0 whole entry, looked up) above
The species named for data set [17] is Rattus norvegicus. Description: Voltage-dependent inhibition of voltage-gated sodium channel in Sprague-Dawley rat hippocampal neurons at 30 uM at an initial membrane potential of -90 mV by voltage clamp technique. The class given is tissue-based. The arrangement: scale not given: the % may be the effect or the level left. The note with it: Hippocampus.
Data set [18] concerns the target Sodium channel protein type 2 subunit alpha (Homo sapiens) (UniProt Q99250). Nature of the data set: Use-dependent inhibition of human Nav1.2 expressed in HEK293 cells at 50 uM using double-pulse protocol by patch clamp technique. It counts as cell-based. In short, it runs like this: as §1
The species entered for data set [19] is Rattus norvegicus. Description: Inhibition of […] state of voltage-gated sodium channel in Sprague-Dawley rat hippocampal neurons at 30 uM using 300 ms conditioning voltage step to 0 mV followed by 15 ms period at -90 mV by paired pulse protocol. As to conditions: Hippocampus. The class given is tissue-based. In short, it runs like this: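 Paired-pulse protocol on dissociated P14-16 Sprague-Dawley rat hippocampal neurons, compound at 30 µM. A 300 ms conditioning step to 0 mV (P1), 15 ms at -90 mV, then a 10 ms test step to 0 mV (P2). Tonic inhibition at P1 compared with inhibition at P2 after slow inactivation develops.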

Data set [20] concerns the target Sodium channel protein type 4 subunit alpha (Homo sapiens) (UniProt P35499). Nature of the data set: Inhibition of human Nav1.4 expressed in HEK293 cells assessed as change in membrane potential using MP-red voltage sensitive dye at 10 uM. The class given is cell-based. In short, it runs like this: as §2
For data set [21], the species on record is Rattus norvegicus. Description: Use-dependent inhibition of voltage-gated sodium channel in Sprague-Dawley rat hippocampal neurons at 30 uM using 20 Hz train of 20 voltage steps from -90 mV with duration of 3.5 ms by voltage clamp technique. The class given is tissue-based. The note with it: Hippocampus. The procedure, abridged:
as §4

The target of data set [22] is Sodium channel protein type 2 subunit alpha (Homo sapiens) (UniProt Q99250). Nature of the data set: Use-dependent inhibition of human Nav1.2 expressed in HEK293 cells at 10 uM using double-pulse protocol by patch clamp technique. It counts as cell-based. The procedure, abridged: as §1
Sequence of Sodium channel protein type 2 subunit alpha (Homo sapiens) (Q99250 whole entry, looked up): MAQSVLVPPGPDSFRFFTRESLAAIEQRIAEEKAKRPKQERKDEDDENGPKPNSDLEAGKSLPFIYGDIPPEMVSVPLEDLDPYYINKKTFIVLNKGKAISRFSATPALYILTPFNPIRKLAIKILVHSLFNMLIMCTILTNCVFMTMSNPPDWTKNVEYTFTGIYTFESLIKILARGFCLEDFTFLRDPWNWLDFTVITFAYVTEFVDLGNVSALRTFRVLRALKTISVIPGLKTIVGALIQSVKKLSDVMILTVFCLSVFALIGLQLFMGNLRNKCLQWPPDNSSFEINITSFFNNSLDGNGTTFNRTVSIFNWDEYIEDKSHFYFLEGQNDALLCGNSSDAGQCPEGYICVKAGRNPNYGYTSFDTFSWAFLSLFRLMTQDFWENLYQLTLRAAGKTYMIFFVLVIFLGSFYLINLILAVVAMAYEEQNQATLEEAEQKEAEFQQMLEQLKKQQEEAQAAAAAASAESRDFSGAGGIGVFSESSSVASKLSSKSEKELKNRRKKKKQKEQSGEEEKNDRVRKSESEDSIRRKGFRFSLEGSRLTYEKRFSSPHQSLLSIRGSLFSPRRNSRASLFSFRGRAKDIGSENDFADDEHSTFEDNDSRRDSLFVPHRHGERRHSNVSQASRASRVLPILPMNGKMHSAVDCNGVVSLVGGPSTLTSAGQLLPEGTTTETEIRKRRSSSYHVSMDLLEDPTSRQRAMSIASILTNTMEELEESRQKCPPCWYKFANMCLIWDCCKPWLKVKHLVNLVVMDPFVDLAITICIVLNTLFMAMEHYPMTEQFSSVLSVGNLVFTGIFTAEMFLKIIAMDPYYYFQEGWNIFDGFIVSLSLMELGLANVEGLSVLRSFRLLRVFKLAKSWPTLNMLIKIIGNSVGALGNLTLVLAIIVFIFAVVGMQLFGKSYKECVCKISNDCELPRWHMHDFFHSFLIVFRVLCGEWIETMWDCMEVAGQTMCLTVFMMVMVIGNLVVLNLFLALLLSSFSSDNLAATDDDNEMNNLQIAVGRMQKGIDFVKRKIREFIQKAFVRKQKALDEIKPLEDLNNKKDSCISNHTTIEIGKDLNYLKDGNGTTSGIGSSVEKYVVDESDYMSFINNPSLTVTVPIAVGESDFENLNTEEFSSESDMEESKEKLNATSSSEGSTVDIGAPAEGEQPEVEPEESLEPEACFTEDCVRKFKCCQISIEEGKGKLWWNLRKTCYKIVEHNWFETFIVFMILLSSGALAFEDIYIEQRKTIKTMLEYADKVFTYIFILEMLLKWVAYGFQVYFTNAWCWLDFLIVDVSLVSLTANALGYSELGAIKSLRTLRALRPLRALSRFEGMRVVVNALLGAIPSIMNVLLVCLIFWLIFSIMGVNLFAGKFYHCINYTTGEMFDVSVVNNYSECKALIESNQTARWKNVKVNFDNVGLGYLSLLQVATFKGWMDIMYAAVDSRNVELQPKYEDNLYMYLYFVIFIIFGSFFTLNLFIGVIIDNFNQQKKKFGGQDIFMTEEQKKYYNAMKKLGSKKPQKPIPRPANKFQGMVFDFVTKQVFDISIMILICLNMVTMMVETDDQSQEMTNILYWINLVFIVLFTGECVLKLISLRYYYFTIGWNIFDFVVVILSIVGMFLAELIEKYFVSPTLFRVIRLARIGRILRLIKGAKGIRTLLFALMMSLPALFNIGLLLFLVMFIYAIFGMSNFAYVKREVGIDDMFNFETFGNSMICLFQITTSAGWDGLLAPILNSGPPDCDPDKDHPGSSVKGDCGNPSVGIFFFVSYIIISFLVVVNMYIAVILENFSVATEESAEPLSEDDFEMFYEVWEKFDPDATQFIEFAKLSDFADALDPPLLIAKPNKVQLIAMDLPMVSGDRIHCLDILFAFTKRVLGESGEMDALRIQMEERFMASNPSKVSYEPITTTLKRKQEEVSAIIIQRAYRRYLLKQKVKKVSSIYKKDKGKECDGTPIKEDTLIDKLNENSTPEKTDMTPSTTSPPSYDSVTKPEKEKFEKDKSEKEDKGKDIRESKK
For data set [23] the target is unchanged. Description: Inhibition of human Nav1.2 expressed in HEK293 cells assessed as change in membrane potential at 10 uM by patch clamp technique. The class given is cell-based. The procedure, abridged: as §3
Data set [24] addresses Sodium channel protein type 3 subunit alpha (Homo sapiens) (UniProt Q9NY46). Description: Inhibition of human Nav1.3 expressed in HEK293 cells assessed as change in membrane potential using MP-red voltage sensitive dye at 10 uM. It counts as cell-based. The procedure, abridged:
as §2

Data set [25] deals with Sodium channel protein type 2 subunit alpha (Homo sapiens) (UniProt Q99250). Description: Inhibition of human Nav1.2 expressed in HEK293 cells assessed as change in membrane potential at 50 uM by patch clamp technique. The class given is cell-based. In short, it runs like this: as §3
The target in data set [26] is Sodium channel protein type 9 subunit alpha (Homo sapiens) (UniProt Q15858). Nature of the data set: Inhibition of human Nav1.7 expressed in HEK293 cells assessed as change in membrane potential using MP-red voltage sensitive dye at 10 uM. The class given is cell-based. The procedure, abridged: as §2
Data set [27] addresses T1, Sodium channel protein type 8 subunit alpha. Description: Inhibition of human Nav1.6 expressed in HEK293 cells assessed as change in membrane potential using MP-red voltage sensitive dye at 10 uM. It counts as cell-based. In short, it runs like this: as §2
Target sequence in this assay (Q9UQD0 whole entry, looked up): as the sequence (Q9UQD0 whole entry, looked up) above
Data set [28] concerns Hippocampus. Description: Neuroprotective activity in Wistar rat hippocampal slices assessed as ATP concentration at 3 uM relative to tetrodotoxin. The class given is functional.

Take `NCc1noc(-c2c3ccccc3nn2Cc2ccccc2)n1`: the IC50 in [1] is > 10 µM; in data set [3], 0.315 µM; in data set [4] it was 44.2 µM; in [8], 1.03 µM; in data set [15], 6.7 µM. In addition, the inhibition in data set [2] came to 29%; in [6], 51%; in data set [7], 65.8%; in [9] it was 84%; in data set [12], 31.5%; in data set [16], 10.2%. In addition, the inhibition in [18] was found to be 70.8%; in [20], 98%; in data set [22], 35.8%; in [23], 13%; in data set [24] it was 78%; in data set [25] it was 33.8%. The inhibition in [26] was 92%. In addition, the inhibition at 10 µM in data set [5] was found to be 81%. In addition, the Activity is 60% in data set [10], 63% in [14] and 10% in data set [17]. Besides, the result in data set [11], in data set [13], in data set [19] and in data set [21] was Active.
For the compound `Nc1nc(N)c(-c2cc(Cl)cc(Cl)c2Cl)c(CF)n1`, the inhibition is 81.4% in data set [2]; 56% in [6]; 97.3% in data set [7]; 86% in data set [9]; 62.7% in data set [12]; 37% in data set [27]. For the same compound, the inhibition was found to be 2.3% in [16]; 88.5% in [18]; 98% in [20]; 43.4% in data set [22]; 0.7% in data set [23]; 100% in [24]. The inhibition in data set [25] was determined as 75.2%; in data set [26] it was 44%. The IC50 was 2.6 µM in [4] and 0.04 µM in data set [15]. In addition, in data set [5], the inhibition at 10 µM worked out at 39%. Further, the Activity in data set [28] was found to be 93%.
